Results taken from ChEMBL document CHEMBL4190249, “Antiproliferative and apoptotic activities of sequence-specific histone acetyltransferase inhibitors” (Eur J Med Chem, 2017).
Activity calls are given as the source filed them. No cut-off for these calls is given here.

Assays:
[1] = tested on: dsDNA; experiment: Binding affinity to 5'-ACTTATTCCATATAGA-3'/3'-TGAATAAGGTATATCT-5' dsDNA (unknown origin) assessed as change in melting temperature at 2.5 uM by spectrophotometric method; assay type: nucleic-acid assay
[2] = tested on: dsDNA; experiment: Binding affinity to 5'-ACTTATCCACTATAGA-3'/3'-TGAATAGGTGATATCT-5' dsDNA (unknown origin) assessed as change in melting temperature at 2.5 uM by spectrophotometric method; assay type: nucleic-acid assay
[3] = target: Histone acetyltransferase p300 (Homo sapiens, UniProt Q09472); experiment: Inhibition of p300 (unknown origin) using H3 peptide and acetyl-coA as substrate by fluorometric assay
Sequence of Histone acetyltransferase p300 (Q09472 whole entry, the tested form may be a part): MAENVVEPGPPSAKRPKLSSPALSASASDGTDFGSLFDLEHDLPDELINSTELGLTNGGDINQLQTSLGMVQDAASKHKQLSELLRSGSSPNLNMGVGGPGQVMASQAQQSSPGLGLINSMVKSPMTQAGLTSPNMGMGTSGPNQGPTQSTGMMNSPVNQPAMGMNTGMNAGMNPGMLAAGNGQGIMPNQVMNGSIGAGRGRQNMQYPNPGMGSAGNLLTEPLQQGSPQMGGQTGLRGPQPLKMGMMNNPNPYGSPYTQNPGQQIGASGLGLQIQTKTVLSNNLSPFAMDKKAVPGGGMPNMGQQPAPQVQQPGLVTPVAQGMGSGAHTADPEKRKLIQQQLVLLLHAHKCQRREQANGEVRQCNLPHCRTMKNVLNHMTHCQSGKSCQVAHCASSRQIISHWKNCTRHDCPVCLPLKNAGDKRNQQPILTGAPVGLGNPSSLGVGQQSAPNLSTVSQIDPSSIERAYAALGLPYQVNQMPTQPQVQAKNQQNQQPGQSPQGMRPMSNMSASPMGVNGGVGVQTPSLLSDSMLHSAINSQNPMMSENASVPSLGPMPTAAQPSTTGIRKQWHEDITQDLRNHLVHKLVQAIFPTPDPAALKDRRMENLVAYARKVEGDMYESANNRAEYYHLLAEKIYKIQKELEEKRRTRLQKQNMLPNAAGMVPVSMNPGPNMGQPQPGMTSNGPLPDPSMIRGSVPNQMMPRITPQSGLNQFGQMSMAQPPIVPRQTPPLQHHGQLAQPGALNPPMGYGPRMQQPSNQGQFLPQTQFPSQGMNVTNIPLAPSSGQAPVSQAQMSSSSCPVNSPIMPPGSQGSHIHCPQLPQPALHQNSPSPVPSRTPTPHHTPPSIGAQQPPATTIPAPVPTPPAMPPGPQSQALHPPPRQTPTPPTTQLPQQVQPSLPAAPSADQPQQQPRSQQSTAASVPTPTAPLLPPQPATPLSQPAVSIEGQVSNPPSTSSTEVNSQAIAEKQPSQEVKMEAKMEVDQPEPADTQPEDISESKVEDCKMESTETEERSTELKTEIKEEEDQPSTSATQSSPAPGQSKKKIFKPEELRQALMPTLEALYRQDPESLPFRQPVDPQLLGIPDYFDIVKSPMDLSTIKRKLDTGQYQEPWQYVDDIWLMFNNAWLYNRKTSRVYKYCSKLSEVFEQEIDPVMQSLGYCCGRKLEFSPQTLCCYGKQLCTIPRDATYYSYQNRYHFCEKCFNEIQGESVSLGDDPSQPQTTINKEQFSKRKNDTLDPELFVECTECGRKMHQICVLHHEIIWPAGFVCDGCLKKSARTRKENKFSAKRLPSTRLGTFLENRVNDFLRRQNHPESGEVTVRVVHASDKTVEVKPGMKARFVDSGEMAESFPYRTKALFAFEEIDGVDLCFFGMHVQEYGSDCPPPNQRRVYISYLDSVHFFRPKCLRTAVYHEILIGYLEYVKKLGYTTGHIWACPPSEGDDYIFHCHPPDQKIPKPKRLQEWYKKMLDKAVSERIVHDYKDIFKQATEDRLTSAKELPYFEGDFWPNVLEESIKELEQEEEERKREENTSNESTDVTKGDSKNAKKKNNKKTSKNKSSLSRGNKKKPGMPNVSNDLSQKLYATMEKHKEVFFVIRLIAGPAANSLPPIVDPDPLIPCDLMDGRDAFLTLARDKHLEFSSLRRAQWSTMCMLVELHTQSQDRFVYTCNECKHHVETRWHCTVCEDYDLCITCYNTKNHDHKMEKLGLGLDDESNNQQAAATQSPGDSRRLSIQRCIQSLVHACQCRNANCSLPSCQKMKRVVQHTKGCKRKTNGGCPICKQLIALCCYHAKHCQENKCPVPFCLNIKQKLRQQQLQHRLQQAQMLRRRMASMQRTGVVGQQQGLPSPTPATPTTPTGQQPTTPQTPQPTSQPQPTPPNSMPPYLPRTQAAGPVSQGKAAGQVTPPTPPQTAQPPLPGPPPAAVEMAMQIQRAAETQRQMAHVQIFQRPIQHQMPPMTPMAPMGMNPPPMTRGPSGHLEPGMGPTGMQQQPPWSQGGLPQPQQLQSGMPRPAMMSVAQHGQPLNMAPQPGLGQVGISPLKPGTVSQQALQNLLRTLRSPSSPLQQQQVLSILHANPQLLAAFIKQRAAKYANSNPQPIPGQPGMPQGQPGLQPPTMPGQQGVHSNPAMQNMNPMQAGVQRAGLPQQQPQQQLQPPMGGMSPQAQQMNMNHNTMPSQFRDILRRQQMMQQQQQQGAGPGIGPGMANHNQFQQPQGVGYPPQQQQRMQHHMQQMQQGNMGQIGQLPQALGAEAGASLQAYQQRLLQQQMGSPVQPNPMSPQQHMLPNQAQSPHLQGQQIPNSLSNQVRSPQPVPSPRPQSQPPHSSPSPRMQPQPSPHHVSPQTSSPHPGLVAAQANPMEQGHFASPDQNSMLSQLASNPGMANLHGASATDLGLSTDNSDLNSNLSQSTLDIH
In short: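 Fluorometric HAT kit assay with recombinant p300 core domain as enzyme and acetyl-CoA plus H3 histone peptide as substrates. Effectors were tested at 1 and 5 μM. HeLa nuclear extract served as positive control, and 0.5% DMSO was set as 100% activity.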

[4] = tested on: A549; experiment: Antiproliferative activity against human A549 cells at 0.1 to 10 uM after 96 hrs by WST8 assay; assay type: functional, cell-based
In short: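 Cells seeded at 5×10^3 per well and grown 24 h at 37°C, 5% CO2. A549 medium was DMEM with 10% FBS and 2 mM L-glutamine. SW620 medium had 10% FBS and 1% penicillin/streptomycin. Medium was then replaced with conjugate at 0.1, 1, 5 or 10 μM for 96 h. WST-8 reagent was added and absorbance read at 450 nm. Results are mean ± SD.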

[5] = target: Cellular tumor antigen p53 (Homo sapiens) (UniProt P04637); experiment: Activation of p53 in human A549 cells assessed as upregulation of SPATA18 gene expression at 2 uM after 48 hrs by microarray analysis relative to control; assay type: cell-based
Sequence of Cellular tumor antigen p53 (Homo sapiens) (P04637 whole entry, looked up): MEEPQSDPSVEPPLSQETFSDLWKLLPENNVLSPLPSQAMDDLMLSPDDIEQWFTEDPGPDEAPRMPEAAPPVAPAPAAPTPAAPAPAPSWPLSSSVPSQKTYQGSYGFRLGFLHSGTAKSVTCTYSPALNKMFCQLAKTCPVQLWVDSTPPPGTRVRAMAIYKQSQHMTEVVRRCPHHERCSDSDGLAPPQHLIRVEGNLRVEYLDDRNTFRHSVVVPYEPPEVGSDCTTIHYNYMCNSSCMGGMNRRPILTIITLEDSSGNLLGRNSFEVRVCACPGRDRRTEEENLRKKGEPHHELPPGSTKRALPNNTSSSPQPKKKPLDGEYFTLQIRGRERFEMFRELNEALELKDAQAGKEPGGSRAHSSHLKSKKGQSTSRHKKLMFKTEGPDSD
In short: (§1)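 A549 cells plated at 2×10^5 cells/well, treated 48 h at 2 μM, with DMSO vehicle as control. Whole-genome transcriptional profiling followed the manufacturer's protocol. Total RNA integrity was checked by Bioanalyzer before arraying.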

[6] = target: Cellular tumor antigen p53 (Homo sapiens) (UniProt P04637); experiment: Activation of p53 in human A549 cells assessed as upregulation of EDA2R gene expression at 2 uM after 48 hrs by microarray analysis relative to control; assay type: cell-based; in short: as §1
[7] = tested on: A549; experiment: Upregulation of ABCA12 gene expression in human A549 cells at 2 uM after 48 hrs by microarray analysis relative to control; assay type: functional; in short: as §1
[8] = target: Cellular tumor antigen p53 (Homo sapiens) (UniProt P04637); experiment: Activation of p53 in human A549 cells assessed as upregulation of BTG2 gene expression at 2 uM after 48 hrs by microarray analysis relative to control; assay type: cell-based; in short: as §1
[9] = tested on: A549; experiment: Upregulation of MIR3189 gene expression in human A549 cells at 2 uM after 48 hrs by microarray analysis relative to control; assay type: functional; in short: as §1
[10] = tested on: A549; experiment: Upregulation of CDKN1A gene expression in human A549 cells at 2 uM after 48 hrs by microarray analysis relative to control; assay type: functional; in short: as §1
[11] = tested on: A549; experiment: Upregulation of SULF2 gene expression in human A549 cells at 2 uM after 48 hrs by microarray analysis relative to control; assay type: functional; in short: as §1
[12] = tested on: A549; experiment: Upregulation of WDR63 gene expression in human A549 cells at 2 uM after 48 hrs by microarray analysis relative to control; assay type: functional; in short: as §1
[13] = target: Cellular tumor antigen p53 (Homo sapiens) (UniProt P04637); experiment: Activation of p53 in human A549 cells assessed as upregulation of FDXR gene expression at 2 uM after 48 hrs by microarray analysis relative to control; assay type: cell-based; in short: as §1
[14] = target: Cellular tumor antigen p53 (Homo sapiens) (UniProt P04637); experiment: Activation of p53 in human A549 cells assessed as upregulation of MDM2 gene expression at 2 uM after 48 hrs by microarray analysis relative to control; assay type: cell-based; in short: as §1
[15] = tested on: A549; experiment: Upregulation of UIMC1 gene expression in human A549 cells at 2 uM after 48 hrs by microarray analysis relative to control; assay type: functional; in short: as §1
[16] = tested on: A549; experiment: Upregulation of MIR4713 gene expression in human A549 cells at 2 uM after 48 hrs by microarray analysis relative to control; assay type: functional; in short: as §1
[17] = target: Cellular tumor antigen p53 (Homo sapiens) (UniProt P04637); experiment: Activation of p53 in human A549 cells assessed as upregulation of SESN1 gene expression at 2 uM after 48 hrs by microarray analysis relative to control; assay type: cell-based; in short: as §1
[18] = tested on: A549; experiment: Upregulation of SCARNA7 gene expression in human A549 cells at 2 uM after 48 hrs by microarray analysis relative to control; assay type: functional; in short: as §1
[19] = tested on: A549; experiment: Upregulation of MIR3685 gene expression in human A549 cells at 2 uM after 48 hrs by microarray analysis relative to control; assay type: functional; in short: as §1
[20] = target: Cellular tumor antigen p53 (Homo sapiens) (UniProt P04637); experiment: Activation of p53 in human A549 cells assessed as upregulation of CYFIP2 gene expression at 2 uM after 48 hrs by microarray analysis relative to control; assay type: cell-based; in short: as §1
[21] = tested on: A549; experiment: Upregulation of POLH gene expression in human A549 cells at 2 uM after 48 hrs by microarray analysis relative to control; assay type: functional; in short: as §1
[22] = target: Cellular tumor antigen p53 (Homo sapiens) (UniProt P04637); experiment: Activation of p53 in human A549 cells assessed as upregulation of TP53INP1 gene expression at 2 uM after 48 hrs by microarray analysis relative to control; assay type: cell-based; in short: as §1
[23] = target: Cellular tumor antigen p53 (Homo sapiens) (UniProt P04637); experiment: Activation of p53 in human A549 cells assessed as upregulation of CD70 gene expression at 2 uM after 48 hrs by microarray analysis relative to control; assay type: cell-based; in short: as §1
[24] = target: Cellular tumor antigen p53 (Homo sapiens) (UniProt P04637); experiment: Activation of p53 in human A549 cells assessed as upregulation of FAS gene expression at 2 uM after 48 hrs by microarray analysis relative to control; assay type: cell-based; in short: as §1
[25] = tested on: A549; experiment: Upregulation of GDF15 gene expression in human A549 cells at 2 uM after 48 hrs by microarray analysis relative to control; assay type: functional; in short: as §1
[26] = tested on: A549; experiment: Upregulation of GAS6-AS1 gene expression in human A549 cells at 2 uM after 48 hrs by microarray analysis relative to control; assay type: functional; in short: as §1
[27] = tested on: A549; experiment: Upregulation of ANKRD1 gene expression in human A549 cells at 2 uM after 48 hrs by microarray analysis relative to control; assay type: functional; in short: as §1
[28] = target: Cellular tumor antigen p53 (Homo sapiens) (UniProt P04637); experiment: Activation of p53 in human A549 cells assessed as upregulation of DDB2 gene expression at 2 uM after 48 hrs by microarray analysis relative to control; assay type: cell-based; in short: as §1
[29] = tested on: A549; experiment: Upregulation of NEFL gene expression in human A549 cells at 2 uM after 48 hrs by microarray analysis relative to control; assay type: functional; in short: as §1
[30] = tested on: A549; experiment: Downregulation of SNORA9 gene expression in human A549 cells at 2 uM after 48 hrs by microarray analysis relative to control; assay type: functional; in short: as §1
[31] = tested on: A549; experiment: Downregulation of ALDH1L2 gene expression in human A549 cells at 2 uM after 48 hrs by microarray analysis relative to control; assay type: functional; in short: as §1
[32] = target: Cellular tumor antigen p53 (Homo sapiens) (UniProt P04637); experiment: Activation of p53 in human A549 cells assessed as downregulation of CARS gene expression at 2 uM after 48 hrs by microarray analysis relative to control; assay type: cell-based; in short: as §1
[33] = tested on: A549; experiment: Downregulation of ASNS gene expression in human A549 cells at 2 uM after 48 hrs by microarray analysis relative to control; assay type: functional; in short: as §1
[34] = tested on: A549; experiment: Downregulation of TAS2R30 gene expression in human A549 cells at 2 uM after 48 hrs by microarray analysis relative to control; assay type: functional; in short: as §1
[35] = target: Cellular tumor antigen p53 (Homo sapiens) (UniProt P04637); experiment: Activation of p53 in human A549 cells assessed as downregulation of STC2 gene expression at 2 uM after 48 hrs by microarray analysis relative to control; assay type: cell-based; in short: as §1
[36] = tested on: A549; experiment: Downregulation of ULBP1 gene expression in human A549 cells at 2 uM after 48 hrs by microarray analysis relative to control; assay type: functional; in short: as §1
[37] = tested on: A549; experiment: Downregulation of GUSBP3 gene expression in human A549 cells at 2 uM after 48 hrs by microarray analysis relative to control; assay type: functional; in short: as §1
[38] = target: Cellular tumor antigen p53 (Homo sapiens) (UniProt P04637); experiment: Activation of p53 in human A549 cells assessed as downregulation of CHAC1 gene expression at 2 uM after 48 hrs by microarray analysis relative to control; assay type: cell-based; in short: as §1
[39] = tested on: A549; experiment: Induction of apoptosis in human A549 cells at 2 uM after 48 hrs by Annexin V-FITC/ethidium homodimer-3/Hoechst 33342 staining based fluorescence microscopic method; assay type: functional, cell-based
In short: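 A549 cells seeded in chamber slides at 2×10^4 cells/well and exposed to 2 μM for 48 h; vehicle control 0.1% DMSO. Cells were washed in binding buffer and stained with FITC-annexin V (apoptotic), ethidium homodimer III (necrotic) and Hoechst 33342 (all nuclei), then imaged by confocal fluorescence microscopy.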

[40] = tested on: A549; experiment: Anticlonogenic activity against human A549 cells after 10 days; assay type: functional, cell-based; conditions: A549, 240 h
[41] = tested on: NCI-H157; experiment: Anticlonogenic activity against human NCI-H157 cells after 10 days; assay type: functional, cell-based; conditions: NCI-H157, 240 h
[42] = tested on: NCI-H460; experiment: Anticlonogenic activity against human NCI-H460 cells after 10 days; assay type: functional, cell-based; conditions: NCI-H460, 240 h

CC1=NN(c2ccc(C(=O)NCCOCCOCC(=O)NCCC(=O)Nc3cn(C)c(C(=O)Nc4cc(C(=O)Nc5cn(C)c(C(=O)Nc6cn(C)c(C(=O)NCCCC(=O)Nc7cc(C(=O)Nc8cc(C(=O)Nc9cc(C(=O)Nc%10cc(C(=O)NCCCN(C)C)n(C)c%10)n(C)c9)n(C)c8)n(C)c7)n6)n5)n(C)c4)n3)cc2)C(=O)/C1=C/c1ccc(-c2cc(C)c(C)cc2[N+](=O)[O-])o1
ΔTm [1]: 13.6 °C | ΔTm [2]: 20.9 °C | IC50 [3]: 3.9 to 4.2 µM | Activity [4]: Active | Activity [5]: inactive | Activity [6]: inactive | Activity [7]: inactive | Activity [8]: inactive | Activity [9]: inactive | Activity [10]: inactive | Activity [11]: inactive | Activity [12]: inactive | Activity [13]: inactive | Activity [14]: inactive | Activity [15]: inactive | Activity [16]: inactive | Activity [17]: inactive | Activity [18]: inactive | Activity [19]: inactive | Activity [20]: inactive | Activity [21]: inactive | Activity [22]: inactive | Activity [23]: inactive | Activity [24]: inactive | Activity [25]: inactive | Activity [26]: inactive | Activity [27]: inactive | Activity [28]: inactive | Activity [29]: inactive | Activity [30]: inactive | Activity [31]: inactive | Activity [32]: inactive | Activity [33]: inactive | Activity [34]: inactive | Activity [35]: inactive | Activity [36]: inactive | Activity [37]: inactive | Activity [38]: inactive | Activity [39]: inactive

CCCCCCCCCCCCCCOc1cc(OCCCCCC(=O)NCCC(=O)Nc2cc(C(=O)Nc3cn(C)c(C(=O)Nc4cn(C)c(C(=O)Nc5cc(C(=O)NCCCC(=O)Nc6cc(C(=O)Nc7cc(C(=O)Nc8cc(C(=O)Nc9cc(C(=O)O)n(C)c9)n(C)c8)n(C)c7)n(C)c6)n(C)c5)n4)n3)n(C)c2)cc(O)c1C(=O)O
inhibition [3]: Dose-dependent effect

CCCCCCCCCCCCCCOc1cc(OCCCCCC(=O)NCCC(=O)Nc2cc(C(=O)Nc3cn(C)c(C(=O)Nc4cn(C)c(C(=O)Nc5cc(C(=O)NCCCC(=O)Nc6cc(C(=O)Nc7cc(C(=O)Nc8cc(C(=O)Nc9cc(C(=O)NCCCN(C)C)n(C)c9)n(C)c8)n(C)c7)n(C)c6)n(C)c5)n4)n3)n(C)c2)cc(O)c1C(=O)O
inhibition [3]: Dose-dependent effect

CC1=NN(c2ccc(C(=O)O)cc2)C(=O)/C1=C/c1ccc(-c2cc(C)c(C)cc2[N+](=O)[O-])o1
IC50 [40]: 10 µM | IC50 [41]: 6 µM | IC50 [42]: 6.3 µM | Activity [4]: inactive
